# Measurements published in ChEMBL document CHEMBL4373711, “Development of 3,5-Dinitrophenyl-Containing 1,2,4-Triazoles and Their Trifluoromethyl Analogues as Highly Efficient Antitubercular Agents Inhibiting Decaprenylphosphoryl-β-d-ribofuranose 2'-Oxidase” (J Med Chem, 2019).
# Activity calls are given as the source filed them. No cut-off for these calls is given here.
# Legend:
# [1] = Cytotoxicity against human A431 cells assessed as cell viability at 30 uM after 48 hrs by CellTiter 96 aqueous one solution assay relative to control; type: cell-based, A-431; details: read-out: Activity
# Procedure, shortened: (§1)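 HepG2 (DMEM, 10% FBS, 1 mM pyruvate) or A431 (DMEM, 10% FBS) seeded 10,000 cells/well, 24 h at 37 °C, 5% CO2, then 30 µM compound for 48 h. MTS reagent 60 min, absorbance 490 nm, background subtracted; 0.1% DMSO vehicle = 100%, 10% SDS = 0% viability.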
# [2] = system: Mycobacterium tuberculosis; assay: Antimycobacterial activity against Mycobacterium tuberculosis H37Rv CNCTC My 331/88 after 14 days; type: functional; details: H37Rv CNCTC My 331/88, 336 h
# Procedure, shortened: (§2)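 M. tuberculosis strains (H37Rv and clinical MDR/XDR isolates) tested by microdilution in Šula's semisynthetic medium. Compounds were dissolved in DMSO and tested at 32 to 0.03 µM in twofold steps. Inoculum was a 1.0 McFarland suspension diluted 10-3. Plates were incubated at 37 °C and read at 14 and 21 days.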
# [3] = system: Mycobacterium avium; assay: Antimycobacterial activity against Mycobacterium avium CNCTC My 330/88 after 21 days; type: functional; details: CNCTC My 330/88, 504 h
# Procedure, shortened: (§3)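 M. avium was tested by microdilution in Šula's semisynthetic medium, with compounds dissolved in DMSO and serially diluted from 1000 down to 1. Inoculum was a 1.0 McFarland suspension diluted 10-5. Plates were incubated at 37 °C and read at 14 and 21 days. […] Isoniazid and rifampicin served as standards.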
# [4] = system: Pseudomonas aeruginosa; assay: Antibacterial activity against Pseudomonas aeruginosa ATCC 27853 CCM 3955 at highest concentration measured after 24 to 48 hrs by alamar blue dye based broth microdilution assay; type: functional, organism-based
# [5] = system: Staphylococcus aureus; assay: Antibacterial activity against methicillin-resistant Staphylococcus aureus subsp. aureus ATCC 43300 CCM 4750 at highest concentration measured after 24 to 48 hrs by alamar blue dye based broth microdilution assay; type: functional, organism-based
# [6] = system: Trichophyton interdigitale; assay: Antifungal activity against Trichophyton interdigitale ATCC 9533 CCM 8377 at highest concentration measured after 72 to 120 hrs by alamar blue dye based broth microdilution assay; type: functional
# [7] = system: Candida albicans; assay: Antifungal activity against Candida albicans ATCC 24433 CCM 8320 at highest concentration measured after 24 to 48 hrs by alamar blue dye based broth microdilution assay; type: functional, organism-based
# [8] = system: Mycobacterium kansasii; assay: Antimycobacterial activity against Mycobacterium kansasii 6509/96 after 21 days; type: functional; details: 6509/96, 504 h
# Procedure, shortened: (§4)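 Microdilution in Šula's semisynthetic medium; compounds in DMSO at 32–0.03 µM. Inoculum from 1.0 McFarland suspension diluted 10-4. […] Isoniazid and rifampicin as reference drugs.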
# [9] = system: Mycobacterium kansasii; assay: Antimycobacterial activity against Mycobacterium kansasii 6509/96 after 7 days; type: functional; details: 6509/96, 168 h; procedure, shortened: as §4
# [10] = system: Candida parapsilosis; assay: Antifungal activity against Candida parapsilosis ATCC 22019 CCM 8260 at highest concentration measured after 24 to 48 hrs by alamar blue dye based broth microdilution assay; type: functional, organism-based
# [11] = system: Mycobacterium avium; assay: Antimycobacterial activity against Mycobacterium avium CNCTC My 330/88 after 14 days; type: functional; details: CNCTC My 330/88, 336 h; procedure, shortened: as §3
# [12] = Cytotoxicity against human HepG2 cells assessed as cell viability at 30 uM after 48 hrs by CellTiter 96 aqueous one solution assay relative to control; type: cell-based; details: read-out: Activity; procedure, shortened: as §1
# [13] = system: Pichia kudriavzevii; assay: Antifungal activity against Candida krusei ATCC 6258 CCM8271 at highest concentration measured after 24 to 48 hrs by alamar blue dye based broth microdilution assay; type: functional, organism-based
# [14] = system: Escherichia coli; assay: Antibacterial activity against Escherichia coli ATCC 25922 CCM 3954 at highest concentration measured after 24 to 48 hrs by alamar blue dye based broth microdilution assay; type: functional, organism-based
# [15] = system: Serratia marcescens; assay: Antibacterial activity against Serratia marcescens at highest concentration measured after 24 to 48 hrs by alamar blue dye based broth microdilution assay; type: functional, organism-based
# [16] = system: Mycobacterium kansasii; assay: Antimycobacterial activity against Mycobacterium kansasii CNCTC My 235/80 after 14 days; type: functional; details: CNCTC My 235/80, 336 h; procedure, shortened: as §4
# [17] = system: Enterococcus faecalis; assay: Antibacterial activity against Enterococcus faecalis ATCC 29212 CCM 4224 at highest concentration measured after 24 to 48 hrs by alamar blue dye based broth microdilution assay; type: functional, organism-based
# [18] = system: Mycobacterium kansasii; assay: Antimycobacterial activity against Mycobacterium kansasii CNCTC My 235/80 after 7 days; type: functional; details: CNCTC My 235/80, 168 h; procedure, shortened: as §4
# [19] = system: Staphylococcus aureus; assay: Antibacterial activity against Staphylococcus aureus subsp. aureus ATCC 29213 CCM 4223 at highest concentration measured after 24 to 48 hrs by alamar blue dye based broth microdilution assay; type: functional, organism-based
# [20] = system: A-431; assay: Cytotoxicity against human A431 cells assessed as reduction in cell viability after 48 hrs by CellTiter 96 aqueous one solution assay; type: cell-based; details: A-431, 48 h
# [21] = system: Candida tropicalis; assay: Antifungal activity against Candida tropicalis ATCC 750 CCM 8264 at highest concentration measured after 24 to 48 hrs by alamar blue dye based broth microdilution assay; type: functional, organism-based
# [22] = system: Klebsiella pneumoniae; assay: Antibacterial activity against Klebsiella pneumoniae at highest concentration measured after 24 to 48 hrs by alamar blue dye based broth microdilution assay; type: functional, organism-based
# [23] = system: Mycobacterium kansasii; assay: Antimycobacterial activity against Mycobacterium kansasii 6509/96 after 14 days; type: functional; details: 6509/96, 336 h; procedure, shortened: as §4
# [24] = system: Aspergillus fumigatus; assay: Antifungal activity against Aspergillus fumigatus ATCC 204305 at highest concentration measured after 24 to 48 hrs by alamar blue dye based broth microdilution assay; type: functional, organism-based
# [25] = system: Staphylococcus epidermidis; assay: Antibacterial activity against Staphylococcus epidermidis at highest concentration measured after 24 to 48 hrs by alamar blue dye based broth microdilution assay; type: functional, organism-based
# [26] = system: Aspergillus flavus; assay: Antifungal activity against Aspergillus flavus CCM 8363 at highest concentration measured after 24 to 48 hrs by alamar blue dye based broth microdilution assay; type: functional, organism-based
# [27] = system: Lichtheimia corymbifera; assay: Antifungal activity against Lichtheimia corymbifera CCM 8077 at highest concentration measured after 24 to 48 hrs by alamar blue dye based broth microdilution assay; type: functional, organism-based
# [28] = system: HepG2; assay: Cytotoxicity against human HepG2 cells assessed as reduction in cell viability after 48 hrs by CellTiter 96 aqueous one solution assay; type: cell-based; details: HepG2, 48 h
# [29] = system: Mycobacterium tuberculosis; assay: Antimycobacterial activity against Mycobacterium tuberculosis H37Rv CNCTC My 331/88 after 21 days; type: functional; details: H37Rv CNCTC My 331/88, 504 h; procedure, shortened: as §2
# [30] = system: Mycobacterium kansasii; assay: Antimycobacterial activity against Mycobacterium kansasii CNCTC My 235/80 after 21 days; type: functional; details: CNCTC My 235/80, 504 h; procedure, shortened: as §4
SMILES,"viability at 48 h, 30 µM [1] [%]",MIC99 [2] [µM],MIC99 [3] [µM],Activity [4],Activity [5],Activity [6],Activity [7],MIC99 [8] [µM],MIC99 [9] [µM],Activity [10],MIC99 [11] [µM],"viability at 48 h, 30 µM [12] [%]",Activity [13],Activity [14],Activity [15],MIC99 [16] [µM],Activity [17],MIC99 [18] [µM],Activity [19],IC50 [20] [µM],also measured
CCCCCCn1c(SCc2ccccc2)nnc1-c1cc([N+](=O)[O-])cc([N+](=O)[O-])c1,98,1,250,inactive,inactive,inactive,inactive,1,1,inactive,250,102,inactive,inactive,inactive,1,inactive,1,inactive,> 30,Activity [21]: inactive; Activity [22]: inactive; MIC99 [23]: 1 µM; Activity [24]: inactive; Activity [25]: inactive; Activity [26]: inactive; Activity [27]: inactive; IC50 [28]: > 30 µM; MIC99 [29]: 1 µM; MIC99 [30]: 1 µM
O=[N+]([O-])c1cc(CSc2nnc(-c3ccc(Cl)cc3)n2Cc2ccccc2)cc(C(F)(F)F)c1,73,32,250,inactive,inactive,inactive,inactive,> 32,> 32,inactive,250,107,inactive,inactive,inactive,> 32,inactive,32,inactive,> 30,Activity [21]: inactive; Activity [22]: inactive; MIC99 [23]: > 32 µM; Activity [24]: inactive; Activity [25]: inactive; Activity [26]: inactive; Activity [27]: inactive; IC50 [28]: > 30 µM; MIC99 [29]: > 32 µM; MIC99 [30]: > 32 µM
